ChEMBL document CHEMBL5370639, “Structure-Based Lead Optimization of Enterovirus D68 2A Protease Inhibitors” (J Med Chem, 2023)
pEC50, pIC50: −log10 of the molar value.

Tests used:
[1] = tested on: enterovirus D68; assay: Antiviral activity against enterovirus D68 US/MO/14-18947 infected in human RD cells assessed as reduction in virus induced cytopathic effect by neutral red staining based CPE assay; type: functional, organism-based; conditions: Enterovirus D, US/MO/14-18947, RD
Summary of the method: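 RD cells seeded overnight to ~90% confluency, washed with PBS containing Mg/Ca, infected with virus in DMEM/2% FBS/30 mM MgCl2 for at least 1 h at 33 °C, then compound added. Cells stained with 66 μg/mL neutral red for 2 h; uptake read at 540 nm. EC50 from dose-response fit; mean ± SD of two independent experiments, three repeats each.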

[2] = Cytotoxicity against human RD cells assessed as reduction in cell viability by neutral red staining based CPE assay; type: toxicity; conditions: RD cells
Summary of the method: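 Uninfected RD cells, grown overnight to ~90% confluency, treated with compound under otherwise the same handling as the antiviral assay. Viability by neutral red uptake (66 μg/mL, 2 h, absorbance 540 nm). CC50 from best-fit dose-response curve; mean ± SD of two independent experiments, three repeats each.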

[3] = Inhibition of Enterovirus D68 US/KY/14-18953 2A protease expressed in Escherichia coli BL21(DE3) using Dabcyl-KIRIVNT/GPGEGGE-Edans as substrate incubated for 2 hrs by FRET assay

Compound | pEC50 [1] | CC50 [2] [µM] | pIC50 [3]
CC(C)(C)[C@H](NC(=O)CC12CC3CC(CC(C3)C1)C2)C(=O)N1C[C@@H]2CCC[C@@H]2[C@H]1C(=O)N[C@@H](Cc1ccc(F)cc1)C(=O)c1nc2ccccc2s1 | < 4.52 | > 150 | < 4.70
CCC[C@H](NC(=O)[C@@H]1[C@H]2CCC[C@H]2CN1C(=O)[C@@H](NC(=O)CC1CCC(F)(F)CC1)C(C)(C)C)C(=O)C(=O)NC1CC1 | 6.12 | > 50 | 6.85
CC(C)(C)[C@H](NC(=O)CC12CC3CC(CC(C3)C1)C2)C(=O)N1C[C@@H]2CCC[C@@H]2[C@H]1C(=O)N[C@@H](Cc1c[nH]c2ccccc12)C(=O)C(=O)NC1CC1 | 6.55 | > 150 | 6.74
CC(C)[C@H](NC(=O)[C@@H]1[C@H]2CCC[C@H]2CN1C(=O)[C@@H](NC(=O)CC12CC3CC(CC(C3)C1)C2)C(C)(C)C)C(=O)C(=O)NC1CC1 | 6.80 | > 150 | 7.05
CCC[C@H](NC(=O)[C@@H]1[C@H]2CCC[C@H]2CN1C(=O)[C@@H](NC(=O)OCc1ccccc1)C(C)(C)C)C(=O)C(=O)NC1CC1 | 5.54 | > 150 | 6.12
CC(C)(C)[C@H](NC(=O)CC12CC3CC(CC(C3)C1)C2)C(=O)N1C[C@@H]2CCC[C@@H]2[C@H]1C(=O)N[C@@H](Cc1ccc(F)cc1)C(=O)C(=O)NC1CC1 | 6.72 | 14.1 | 6.82
CCC[C@H](NC(=O)[C@@H]1[C@H]2CCC[C@H]2CN1C(=O)[C@@H](NC(=O)[C@@H](NC(=O)OCc1ccccc1)C1CCCCC1)C(C)(C)C)C(=O)C(=O)NC1CC1 | 6.08 | > 150 | 6.44
CCC[C@@H](C#N)NC(=O)[C@@H]1[C@H]2CCC[C@H]2CN1C(=O)[C@@H](NC(=O)CC12CC3CC(CC(C3)C1)C2)C(C)(C)C | 5.41 | > 150 | 5.88
CCC[C@H](NC(=O)[C@@H](NC(=O)[C@@H](NC(=O)CC12CC3CC(CC(C3)C1)C2)C(C)(C)C)C1CCCCC1)C(=O)C(=O)NC1CC1 | < 5.74 | 1.84 | 
CC(C)(C)[C@H](NC(=O)CC12CC3CC(CC(C3)C1)C2)C(=O)N1C[C@@H]2CCC[C@@H]2[C@H]1C(=O)N[C@@H](Cc1ccsc1)C(=O)C(=O)NC1CC1 | 6.62 | 28.2 | 6.92
CCC[C@H](NC(=O)[C@@H]1[C@H]2CCC[C@H]2CN1C(=O)[C@@H](NC(=O)Cc1ccccc1)C(C)(C)C)C(=O)C(=O)NC1CC1 | 5.71 | > 150 | 6.60
CCC[C@H](NC(=O)[C@@H]1[C@H]2CCC[C@H]2CN1C(=O)[C@@H](NC(C)=O)C(C)(C)C)C(=O)C(=O)NC1CC1 | 5.33 | > 150 | 6.03
CC(C)(C)[C@H](NC(=O)CC12CC3CC(CC(C3)C1)C2)C(=O)N1C[C@@H]2CCC[C@@H]2[C@H]1C(=O)N[C@@H](CC1CC1)C(=O)C(=O)NC1CC1 | 6.64 | 34.9 | 6.85
CCC[C@H](NC(=O)[C@@H]1[C@H]2CCC[C@H]2CN1C(=O)OCc1ccccc1)C(=O)C(=O)NC1CC1 | 4.59 | > 150 | 5.36
CC(C)(C)[C@H](NC(=O)CC12CC3CC(CC(C3)C1)C2)C(=O)N1C[C@@H]2CCC[C@@H]2[C@H]1C(=O)N[C@H](C(=O)C(=O)NC1CC1)c1ccc(F)cc1 | 6.11 | 24.1 | 6.46
CCC[C@H](NC(=O)[C@@H]1[C@H]2CCC[C@H]2CN1C(=O)[C@@H](NC(=O)/C=C/c1ccccc1)C(C)(C)C)C(=O)C(=O)NC1CC1 | 5.40 | > 150 | 6.12

Compound | pEC50 [1] | CC50 [2] [µM] | pIC50 [3]
CC(C)(C)[C@H](NC(=O)CC12CC3CC(CC(C3)C1)C2)C(=O)N1C[C@@H]2CCC[C@@H]2[C@H]1C(=O)N[C@H](C(=O)C(N)=O)C1CCCCC1 | 6.85 | > 150 | 6.72
CCC[C@H](NC(=O)[C@@H]1[C@H]2CCC[C@H]2CN1C(=O)[C@@H](NC(=O)NC(C)(C)C)C(C)(C)C)C(=O)C(=O)NC1CC1 |  |  | 5.94
CCC[C@H](NC(=O)[C@H](CC1CCCCC1)NC(=O)[C@@H](NC(=O)CC12CC3CC(CC(C3)C1)C2)C(C)(C)C)C(=O)C(=O)NC1CC1 | < 6.54 | 0.29 | 
CCC[C@H](NC(=O)[C@@H]1[C@H]2CCC[C@H]2CN1C(=O)[C@@H](NC(=O)CC1C2CC3CC(C2)CC1C3)C(C)(C)C)C(=O)C(=O)NC1CC1 (some centres not stated) | 6.74 | > 150 | 6.92
CC(C)(C)[C@H](NC(=O)NC12CC3CC(CC(C3)C1)C2)C(=O)N1C[C@@H]2CCC[C@@H]2[C@H]1C(=O)N[C@@H](Cc1ccc(F)cc1)C(=O)C(=O)NC1CC1 | 6.46 | 21.3 | 6.80
CCC[C@H](NC(=O)[C@@H]1[C@H]2CCC[C@H]2CN1C(=O)[C@@H](NC(=O)CC12CC3CC(CC(O)(C3)C1)C2)C(C)(C)C)C(=O)C(=O)NC1CC1 | 5.73 | > 150 | 6.40
CC(C)(C)Oc1ccc(C[C@H](NC(=O)[C@@H]2[C@H]3CCC[C@H]3CN2C(=O)[C@@H](NC(=O)CC23CC4CC(CC(C4)C2)C3)C(C)(C)C)C(=O)C(=O)NC2CC2)cc1 | 5.76 | 9.79 | 6.74
CC(C)(C)[C@H](NC(=O)CC12CC3CC(CC(C3)C1)C2)C(=O)N1C[C@@H]2CCC[C@@H]2[C@H]1C(=O)NC1(C(=O)C(=O)NC2CC2)CCCCC1 | 6.00 | > 150 | 6.13
CCC[C@H](NC(=O)[C@@H]1[C@H]2CCC[C@H]2CN1C(=O)[C@@H](NC(=O)CC1CCCCC1)C(C)(C)C)C(=O)C(=O)NC1CC1 | 6.42 | > 150 | 7.05
COC[C@H](NC(=O)[C@@H]1[C@H]2CCC[C@H]2CN1C(=O)[C@@H](NC(=O)CC12CC3CC(CC(C3)C1)C2)C(C)(C)C)C(=O)C(=O)NC1CC1 | 5.64 | 23.2 | 6.92
CC(C)(C)[C@H](NC(=O)CC12CC3CC(CC(C3)C1)C2)C(=O)N1C[C@@H]2CCC[C@@H]2[C@H]1C(=O)NC1(C(=O)C(=O)NC2CC2)CCC1 | 5.49 | > 150 | 5.32
CC(C)(C)[C@H](NC(=O)[C@@H]1[C@H]2CCC[C@H]2CN1C(=O)[C@@H](NC(=O)CC12CC3CC(CC(C3)C1)C2)C(C)(C)C)C(=O)C(=O)NC1CC1 | < 4.52 | > 150 | < 4.70
CC(C)(C)[C@H](NC(=O)CC12CC3CC(CC(C3)C1)C2)C(=O)N1C[C@@H]2CCC[C@@H]2[C@H]1C(=O)N[C@H](C(=O)C(=O)NC1CC1)c1ccccc1 | 6.24 | 35.8 | 6.64
CCC[C@H](NC(=O)[C@@H]1[C@H]2CCC[C@H]2CN1C(=O)[C@@H](NC(=O)NC12CC3CC(CC(C3)C1)C2)C(C)(C)C)C(=O)C(=O)NC1CC1 | 6.15 | 42.2 | 6.80
CCC[C@H](NC(=O)[C@@H]1[C@H]2CCC[C@H]2CN1C(=O)[C@@H](NC(=O)CC1CCCC1)C(C)(C)C)C(=O)C(=O)NC1CC1 | 6.15 | > 150 | 7.00
CC(C)C[C@H](NC(=O)[C@@H]1[C@H]2CCC[C@H]2CN1C(=O)[C@@H](NC(=O)CC12CC3CC(CC(C3)C1)C2)C(C)(C)C)C(=O)C(=O)NC1CC1 | 6.59 | 26.3 | 6.59
